Measurements as given in ChEMBL document CHEMBL1933048, “Inhibition of the pore-forming protein perforin by a series of aryl-substituted isobenzofuran-1(3H)-ones” (Bioorg Med Chem, 2012).
Activity calls are given as the source filed them. The calls are words filed in the database; no cut-off is given here.

What was measured:
Type in all cases: cell-based
[1] = target: T1, Perforin-1 (Homo sapiens) (UniProt P14222); assay: Inhibition of perforin released from human KHYG-1 NK cells assessed as inhibition of perforin-mediated lysis of human K562 cells at 20 uM by [51Cr] release assay in presence of 10% mouse serum
T1 sequence (whole entry): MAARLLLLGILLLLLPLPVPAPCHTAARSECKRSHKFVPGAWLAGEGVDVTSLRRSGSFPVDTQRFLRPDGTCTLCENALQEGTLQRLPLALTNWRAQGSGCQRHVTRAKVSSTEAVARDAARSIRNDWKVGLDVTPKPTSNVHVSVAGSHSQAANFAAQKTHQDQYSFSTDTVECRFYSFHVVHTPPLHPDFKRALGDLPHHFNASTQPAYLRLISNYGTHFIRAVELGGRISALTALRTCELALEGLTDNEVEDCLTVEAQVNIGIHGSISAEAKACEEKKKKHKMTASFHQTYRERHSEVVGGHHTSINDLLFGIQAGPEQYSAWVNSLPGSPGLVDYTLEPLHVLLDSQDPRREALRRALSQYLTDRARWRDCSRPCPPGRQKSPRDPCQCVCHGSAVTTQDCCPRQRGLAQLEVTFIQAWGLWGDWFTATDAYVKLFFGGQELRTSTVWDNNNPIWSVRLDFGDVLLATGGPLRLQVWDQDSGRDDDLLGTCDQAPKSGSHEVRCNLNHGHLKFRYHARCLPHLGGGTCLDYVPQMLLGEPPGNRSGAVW
Method in brief: (§1)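 KHYG-1 cells (4 × 10⁵/mL, RPMI + 0.1% BSA) received either BSA medium or 10% mouse serum final, then compound at 20 µM for 20 min at rt. K562 cells labelled with 75 µCi ⁵¹Cr (90 min, 37 °C) and washed were added at E:T 2:1 for 4 h at 37 °C. ⁵¹Cr release was gamma-counted. Specific lysis used spontaneous/maximum release, and inhibition was taken vs untreated control. Triplicate wells; ≥3 determinations.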

[2] = target: T1, Perforin-1 (Homo sapiens); assay: Inhibition of perforin released from human KHYG-1 NK cells assessed as inhibition of perforin-mediated lysis of human K562 cells at 20 uM by [51Cr] release assay in absence of serum; method in brief: as §1
[3] = Cytotoxicity against human KHYG-1 NK cells assessed as cell viability at 20 uM after 18 to 24 hrs by trypan blue assay; conditions: read-out: Activity
Method in brief: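 KHYG-1 NK cells were suspended at 4 × 10⁵ cells/mL in RPMI + 0.1% BSA and treated with compound at rt for 20 min. Instead of target cells, RPMI + 0.1% BSA was added, followed by 4 h at 37 °C. Cells were washed ×3 and kept in complete medium for 18–24 h at 37 °C. Trypan blue viable/total counts gave % viability vs a DMSO control. Values are the mean of ≥3 determinations.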

[4] = target: T1, Perforin-1 (Homo sapiens); assay: Inhibition of recombinant perforin-mediated lysis of Jurkat cells assessed as [51Cr] release at 20 uM preincubated with perforin for 30 mins followed by incubation with [51Cr]-labeled Jurkat cells by gamma counting
Method in brief: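 Compound at 20 µM was preincubated with recombinant perforin for 30 min, with DMSO as negative control. Jurkat cells were labelled with 100 µCi ⁵¹Cr for 1 h, washed ×3 and used at 1 × 10⁵/mL in RPMI + 0.1% BSA. They were added and incubated for 4 h at 37 °C. Supernatant radioactivity was measured by gamma counting. Triplicate points.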

[5] = target: Pneumolysin (Streptococcus pneumoniae serotype 4 (strain ATCC BAA-334 / TIGR4)) (UniProt P0C2J9); assay: Inhibition of Streptococcus pneumoniae pneumolysin-mediated lysis of Jurkat cells assessed as [51Cr] release at 20 uM […] for 30 mins followed by incubation with [51Cr]-labeled Jurkat cells by gamma counting
Method in brief: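 Single 20 µM concentration, preincubated 30 min with pneumolysin in place of perforin, with DMSO as negative control. Jurkat cells were labelled 1 h with 100 µCi ⁵¹Cr, washed three times, and resuspended at 1 × 10⁵ cells/mL in RPMI with 0.1% BSA. Labelled cells were then added for 4 h at 37 °C, and supernatant radioactivity was gamma-counted.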

Pneumolysin (Streptococcus pneumoniae serotype 4 (strain ATCC BAA-334 / TIGR4)), sequence (P0C2J9 whole entry): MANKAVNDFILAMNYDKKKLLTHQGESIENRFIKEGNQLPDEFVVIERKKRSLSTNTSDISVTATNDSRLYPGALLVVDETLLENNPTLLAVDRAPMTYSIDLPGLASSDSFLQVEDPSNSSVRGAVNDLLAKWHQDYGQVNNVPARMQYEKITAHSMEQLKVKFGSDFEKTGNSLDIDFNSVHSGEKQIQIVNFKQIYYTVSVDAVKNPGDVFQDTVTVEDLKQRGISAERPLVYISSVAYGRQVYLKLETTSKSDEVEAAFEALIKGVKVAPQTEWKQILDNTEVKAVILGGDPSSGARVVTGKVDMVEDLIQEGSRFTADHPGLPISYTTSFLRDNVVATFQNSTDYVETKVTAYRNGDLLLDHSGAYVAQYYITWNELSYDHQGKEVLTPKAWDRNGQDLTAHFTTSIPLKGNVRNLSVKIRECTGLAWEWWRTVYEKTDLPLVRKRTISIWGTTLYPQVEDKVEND

Row | SMILES | inhibition [1] [%] | inhibition [2] [%] | viability at 20 µM [3] [%] | inhibition [4] | inhibition [5]
1 | O=C1NC(=S)N/C1=C/c1cc2cc(-c3ccc4c(c3)COC4=O)ccc2o1 | 35 | 61 | 29.9 | – | –
2 | O=C1NC(=S)N/C1=C/c1nc(-c2ccc3c(c2)COC3=O)cs1 | 13 | 30 | 91 | – | –
3 | O=C1NC(=O)C(=Cc2ccc(-c3ccc4c(c3)COC4=O)s2)C(=O)N1 | 10 | 52 | 77.6 | – | –
4 | O=C1NC(=S)N/C1=C/c1cc(-c2ccc3c(c2)COC3=O)ns1 | 26 | 45 | 57 | – | –
5 | O=C1NC(=S)N/C1=C/c1cc(-c2ccc3c(c2)COC3=O)no1 | 23 | 41 | 63 | – | –
6 | O=C1NC(=S)N/C1=C/c1ccc2cc(-c3ccc4c(c3)COC4=O)ccc2n1 | 35 | 60 | 48.5 | – | –
7 | O=C1NC(=S)N/C1=C/c1cc2cc(-c3ccc4c(c3)COC4=O)ccc2[nH]1 | 83 | 91 | 23.2 | – | –
8 | O=C1NC(=S)N/C1=C/c1ccc2ccc(-c3ccc4c(c3)COC4=O)cc2n1 | 38 | 52 | 59 | – | –
9 | O=C1NC(=S)N/C1=C/c1ccc(-c2ccc3c(c2)COC3=O)s1 | 38.9 | 53 | 88 | – | –
10 | O=C1NC(=S)NC(=O)C1=Cc1ccc(-c2ccc3c(c2)COC3=O)s1 | 73 | 91 | 38 | – | –
11 | O=C1NC(=S)N/C1=C/c1cc(-c2ccc3c(c2)COC3=O)cs1 | 42 | 49 | 55 | – | –
12 | O=C1NC(=S)N/C1=C/c1csc(-c2ccc3c(c2)COC3=O)n1 | 2 | 11 | 25 | – | –
13 | O=C1NC(=S)N/C1=C/c1cc2ccc(-c3ccc4c(c3)COC4=O)cc2s1 | 25 | 46 | 19.7 | – | –
14 | O=C1NC(=O)/C(=C\c2ccc(-c3ccc4c(c3)COC4=O)s2)N1 | 64 | 54 | 91.5 | – | –
15 | O=C1NC(=S)N/C1=C/c1ccc(-c2ccc3c(c2)COC3=O)cn1 | 20 | 37 | 92 | – | –
16 | O=C1NC(=O)/C(=C\c2ccc(-c3ccc4c(c3)COC4=O)s2)S1 | 12 | 36 | 19 | – | –
17 | O=C1NC(=S)N/C1=C/c1cc2ccc(-c3ccc4c(c3)COC4=O)cc2[nH]1 | 100 | 100 | 10 | – | –
18 | Cc1cc2c(c(=S)[nH]1)C(=O)OC2=Cc1csc2ccccc12 | 10.3 | 41 | 77 | – | –
19 | O=C1NC(=S)N/C1=C/c1cnc(-c2ccc3c(c2)COC3=O)s1 | 27 | 45 | 68 | – | –
20 | O=C1NC(=S)N/C1=C/c1ccc(-c2ccc3c(c2)COC3=O)cc1 | 30 | 28 | 59 | – | –
21 | O=C1NC(=S)N/C1=C/c1ccc(-c2ccc3c(c2)COC3=O)o1 | 23 | 74 | 66 | Active | inactive
22 | O=C1NC(=S)N/C1=C/c1cc2cc(-c3ccc4c(c3)COC4=O)ccc2s1 | 17 | 51 | 27 | – | –
